Measured values taken from ChEMBL document CHEMBL5058577, “EUbOPEN Chemogenomics Library 2 (Multiplex)” (2022).

Tested on: U2OS
Assay: Multiplex assay against U2OS
Format: toxicity, cell-based
Conditions: human
How it was run: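 Hoechst33342, BioTracker Green Microtubule Cytoskeleton Dye, MitoTracker Red and Annexin V Alexa Fluor 680 were added to live cells at seeding, and imaging on a CQ1 microscope at 37°C and 5% CO2 followed compound addition. Gating by CellPathfinder machine learning separated cells into Hoechst high-intensity objects or normal cells, then normal cells into healthy, pyknosed or fragmented nuclei, then pyknosed cells into mitotic or apoptotic. Per cents of healthy-nucleus cells are reported for the tubulin, mitochondrial-mass and membrane-permeability phenotypes.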

[1] = 12 h, 1 µM, compound concentration 1 uM, replicate 1
[2] = 12 h, 1 µM, compound concentration 1 uM, replicate 2
[3] = 12 h, 10 µM, compound concentration 10 uM, replicate 1
[4] = 12 h, 10 µM, compound concentration 10 uM, replicate 2
[5] = 24 h, 1 µM, compound concentration 1 uM, replicate 1
[6] = 24 h, 1 µM, compound concentration 1 uM, replicate 2
[7] = 24 h, 10 µM, compound concentration 10 uM, replicate 1
[8] = 24 h, 10 µM, compound concentration 10 uM, replicate 2
[9] = 48 h, 1 µM, compound concentration 1 uM, replicate 1
[10] = 48 h, 1 µM, compound concentration 1 uM, replicate 2
[11] = 48 h, 10 µM, compound concentration 10 uM, replicate 1
[12] = 48 h, 10 µM, compound concentration 10 uM, replicate 2

With CCc1cc2cc(NS(=O)(=O)c3ccc(C#N)cc3)ccc2n(CC)c1=O the “Population Apoptotic (%)” value [1] was 88%, the “Population Fragmented Nuclei (%)” value [1] was 30% and the “Population Healthy Nuclei (%)” value [1] was 60%. For the same compound, the “Population Hoechst High Intensity Objects (%)” value [1] was 3%, the “Population Membrane Permeable-Phenotype (%)” value [1] was 4% and the “Population Mitochondria Different-Phenotype (%)” value [1] was 2%. For the same compound, the “Population Mitotic Cells (%)” value [1] was 11%, the “Population Normal (%)” value [1] was 96% and the “Population Pyknosed Nuclei (%)” value [1] was 9%. For the same compound, the “Population Tubulin-Different-Phenotype (%)” value [1] was 2%, the “Total Cell Count” value [1] was 286 and the “Population Apoptotic (%)” value [2] was 100%. The “Population Fragmented Nuclei (%)” value [2] was 26%, the “Population Healthy Nuclei (%)” value [2] was 70% and the “Population Hoechst High Intensity Objects (%)” value [2] was 1%. For the same compound, the “Population Membrane Permeable-Phenotype (%)” value [2] was 8%, the “Population Mitotic Cells (%)” value [2] was 0% and the “Population Normal (%)” value [2] was 98%. The “Population Pyknosed Nuclei (%)” value [2] was 3%, the “Population Tubulin-Different-Phenotype (%)” value [2] was 7% and the “Total Cell Count” value [2] was 113. The “Population Apoptotic (%)” value [3] was 66%, the “Population Fragmented Nuclei (%)” value [3] was 28% and the “Population Healthy Nuclei (%)” value [3] was 64%. For the same compound, the “Population Hoechst High Intensity Objects (%)” value [3] was 2%, the “Population Membrane Permeable-Phenotype (%)” value [3] was 9% and the “Population Mitochondria Different-Phenotype (%)” value [3] was 3%. The “Population Mitotic Cells (%)” value [3] was 33%, the “Population Normal (%)” value [3] was 97% and the “Population Pyknosed Nuclei (%)” value [3] was 6%. For the same compound, the “Population Tubulin-Different-Phenotype (%)” value [3] was 4%, the “Total Cell Count” value [3] was 220 and the “Population Apoptotic (%)” value [4] was 87%. The “Population Fragmented Nuclei (%)” value [4] was 13%, the “Population Healthy Nuclei (%)” value [4] was 80% and the “Population Membrane Permeable-Phenotype (%)” value [4] was 6%. For the same compound, the “Population Mitotic Cells (%)” value [4] was 12%, the “Population Pyknosed Nuclei (%)” value [4] was 5% and the “Total Cell Count” value [4] was 139. For the same compound, the “Population Apoptotic (%)” value [5] was 85%, the “Population Fragmented Nuclei (%)” value [5] was 29% and the “Population Healthy Nuclei (%)” value [5] was 61%. The “Population Hoechst High Intensity Objects (%)” value [5] was 2%, the “Population Membrane Permeable-Phenotype (%)” value [5] was 9% and the “Population Mitochondria Different-Phenotype (%)” value [5] was 2%. For the same compound, the “Population Mitotic Cells (%)” value [5] was 14%, the “Population Normal (%)” value [5] was 97% and the “Population Pyknosed Nuclei (%)” value [5] was 8%. The “Population Tubulin-Different-Phenotype (%)” value [5] was 6%, the “Total Cell Count” value [5] was 335 and the “Population Apoptotic (%)” value [6] was 88%. The “Population Fragmented Nuclei (%)” value [6] was 16%, the “Population Healthy Nuclei (%)” value [6] was 75% and the “Population Hoechst High Intensity Objects (%)” value [6] was 1%. For the same compound, the “Population Membrane Permeable-Phenotype (%)” value [6] was 7%, the “Population Mitochondria Different-Phenotype (%)” value [6] was 7% and the “Population Mitotic Cells (%)” value [6] was 11%. For the same compound, the “Population Normal (%)” value [6] was 98%, the “Population Pyknosed Nuclei (%)” value [6] was 7% and the “Population Tubulin-Different-Phenotype (%)” value [6] was 3%. For the same compound, the “Total Cell Count” value [6] was 126, the “Population Apoptotic (%)” value [7] was 95% and the “Population Fragmented Nuclei (%)” value [7] was 23%. The “Population Healthy Nuclei (%)” value [7] was 67%, the “Population Hoechst High Intensity Objects (%)” value [7] was 3% and the “Population Membrane Permeable-Phenotype (%)” value [7] was 4%. The “Population Mitochondria Different-Phenotype (%)” value [7] was 2%, the “Population Mitotic Cells (%)” value [7] was 4% and the “Population Normal (%)” value [7] was 96%. The “Population Pyknosed Nuclei (%)” value [7] was 9%, the “Population Tubulin-Different-Phenotype (%)” value [7] was 1% and the “Total Cell Count” value [7] was 263. The “Population Apoptotic (%)” value [8] was 80%, the “Population Fragmented Nuclei (%)” value [8] was 14% and the “Population Healthy Nuclei (%)” value [8] was 79%. The “Population Membrane Permeable-Phenotype (%)” value [8] was 6%, the “Population Mitotic Cells (%)” value [8] was 20% and the “Population Pyknosed Nuclei (%)” value [8] was 6%. The “Population Tubulin-Different-Phenotype (%)” value [8] was 2%, the “Total Cell Count” value [8] was 159 and the “Population Apoptotic (%)” value [9] was 89%. The “Population Fragmented Nuclei (%)” value [9] was 21%, the “Population Healthy Nuclei (%)” value [9] was 70% and the “Population Hoechst High Intensity Objects (%)” value [9] was 2%. For the same compound, the “Population Membrane Permeable-Phenotype (%)” value [9] was 6%, the “Population Mitochondria Different-Phenotype (%)” value [9] was 3% and the “Population Mitotic Cells (%)” value [9] was 10%. The “Population Normal (%)” value [9] was 97%, the “Population Pyknosed Nuclei (%)” value [9] was 8% and the “Population Tubulin-Different-Phenotype (%)” value [9] was 2%. For the same compound, the “Total Cell Count” value [9] was 450, the “Population Apoptotic (%)” value [10] was 84% and the “Population Fragmented Nuclei (%)” value [10] was 19%. For the same compound, the “Population Healthy Nuclei (%)” value [10] was 73%, the “Population Hoechst High Intensity Objects (%)” value [10] was 3% and the “Population Mitochondria Different-Phenotype (%)” value [10] was 5%. The “Population Mitotic Cells (%)” value [10] was 15%, the “Population Normal (%)” value [10] was 96% and the “Population Pyknosed Nuclei (%)” value [10] was 6%. For the same compound, the “Population Tubulin-Different-Phenotype (%)” value [10] was 3%, the “Total Cell Count” value [10] was 192 and the “Population Apoptotic (%)” value [11] was 88%. For the same compound, the “Population Fragmented Nuclei (%)” value [11] was 18%, the “Population Healthy Nuclei (%)” value [11] was 72% and the “Population Hoechst High Intensity Objects (%)” value [11] was 3%. The “Population Membrane Permeable-Phenotype (%)” value [11] was 6%, the “Population Mitochondria Different-Phenotype (%)” value [11] was 2% and the “Population Mitotic Cells (%)” value [11] was 11%. For the same compound, the “Population Normal (%)” value [11] was 96%, the “Population Pyknosed Nuclei (%)” value [11] was 9% and the “Population Tubulin-Different-Phenotype (%)” value [11] was 3%. For the same compound, the “Total Cell Count” value [11] was 387, the “Population Apoptotic (%)” value [12] was 96% and the “Population Fragmented Nuclei (%)” value [12] was 15%. For the same compound, the “Population Healthy Nuclei (%)” value [12] was 73%, the “Population Hoechst High Intensity Objects (%)” value [12] was 2% and the “Population Membrane Permeable-Phenotype (%)” value [12] was 8%. The “Population Mitochondria Different-Phenotype (%)” value [12] was 3%, the “Population Mitotic Cells (%)” value [12] was 3% and the “Population Normal (%)” value [12] was 97%. The “Population Pyknosed Nuclei (%)” value [12] was 11%, the “Population Tubulin-Different-Phenotype (%)” value [12] was 7% and the “Total Cell Count” value [12] was 248.
